Measured values gathered from unrelated publications.
Each line is one published result; the experiments were not run side by side.
Target: Serine/threonine-protein kinase PLK4 (PLK4, Homo sapiens, UniProt O00444)
Residues used in one study (O00444 1-970): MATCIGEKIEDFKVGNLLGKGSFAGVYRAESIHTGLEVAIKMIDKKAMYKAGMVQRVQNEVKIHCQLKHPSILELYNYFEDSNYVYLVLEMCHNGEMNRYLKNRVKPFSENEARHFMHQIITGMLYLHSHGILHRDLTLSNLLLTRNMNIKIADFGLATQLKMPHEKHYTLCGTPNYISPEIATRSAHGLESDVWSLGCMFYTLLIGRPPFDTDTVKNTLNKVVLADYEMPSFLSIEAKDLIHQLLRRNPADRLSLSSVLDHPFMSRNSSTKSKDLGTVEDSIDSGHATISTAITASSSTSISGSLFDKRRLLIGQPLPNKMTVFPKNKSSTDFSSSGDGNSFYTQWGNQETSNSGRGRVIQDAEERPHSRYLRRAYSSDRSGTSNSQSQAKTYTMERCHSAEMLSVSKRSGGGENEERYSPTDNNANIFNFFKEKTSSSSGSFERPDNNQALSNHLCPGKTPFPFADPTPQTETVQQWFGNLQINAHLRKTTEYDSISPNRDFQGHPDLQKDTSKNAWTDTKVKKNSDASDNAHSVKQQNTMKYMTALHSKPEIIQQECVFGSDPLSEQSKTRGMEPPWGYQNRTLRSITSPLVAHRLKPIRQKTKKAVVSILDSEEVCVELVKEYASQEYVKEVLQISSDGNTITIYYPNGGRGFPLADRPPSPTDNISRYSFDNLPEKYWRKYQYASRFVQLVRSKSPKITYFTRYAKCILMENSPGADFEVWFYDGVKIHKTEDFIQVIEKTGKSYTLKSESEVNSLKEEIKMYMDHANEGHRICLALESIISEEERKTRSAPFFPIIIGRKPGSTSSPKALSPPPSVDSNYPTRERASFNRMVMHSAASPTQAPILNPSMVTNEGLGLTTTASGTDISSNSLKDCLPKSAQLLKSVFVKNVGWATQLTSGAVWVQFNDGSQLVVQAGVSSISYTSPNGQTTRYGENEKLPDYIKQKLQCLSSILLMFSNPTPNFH

SMILES | read-out | action | technique | concentration | quantity | value
N#Cc1ccc(NC(=O)Nc2ccccc2)cc1 | cell-free assay | – | competition with immobilised ligand | 25 µM | remaining binding | 61%
COc1ccc2oc(-c3ccc4nc(N)oc4c3)c/c(=N\c3ccccc3NC(=O)CCN)c2c1 | binding | – | – | 1 µM | remaining binding | 98%
CCCCC(=O)Nc1ccc(-c2ccc3ncn(CCC)c(=O)c3c2)cn1 | binding | – | competition with immobilised ligand | 0.5 µM | remaining binding | 100%
Cc1ccc(NC(=O)c2ccnc(C(F)(F)F)c2)cc1-c1cc(OCCO)nc(N2CCOCC2)c1 | binding | – | competition with immobilised ligand | 1 µM | remaining binding | 75%
C=CC(=O)N1CCC([C@@H]2CCNc3c(C(N)=O)c(-c4ccc(Oc5ccccc5)cc4)nn32)CC1 | enzyme activity | inhibitor | – | 1 µM | inhibition | 1%
C1=C/COCc2cc(ccc2OCCN2CCCC2)Nc2nccc(n2)-c2cccc(c2)COC/1 | binding | – | – | 0.1 µM | remaining binding | 42%
C=CC(=O)N1CCC[C@@H](n2nc(-c3ccc(Oc4ccccc4)cc3)c3c(N)ncnc32)C1 | enzyme activity | inhibitor | – | 1 µM | inhibition | 5%
C[C@H]1CC[C@H](n2c3cnccc3c3cnc(Nc4ccc5c(n4)CCN(C(=O)CO)C5)nc32)CC1 | binding | – | competition with immobilised ligand | 1 µM | remaining binding | 18%
C#Cc1cc(-c2cc(Nc3nc(N[C@@H](C)c4ccc(F)cn4)ncc3Cl)n[nH]2)ccc1C=O | enzyme activity | inhibitor | – | 0.2 µM | inhibition | 80.7%
